In ChEMBL document CHEMBL4402514, “Norepinephrine-Transporter-Targeted and DNA-Co-Targeted Theranostic Guanidines” (J Med Chem, 2020):

Tests used:
[1] = Stability in human serum assessed as intact compound level after 60 mins by HPLC analysis; type: ADME, cell-free; details: read-out: Stability
Method in brief: (§1)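 Radioiodinated guanidines were incubated in mouse, human or pig serum and analyzed by radio-HPLC on a C18 column at 0.8 mL/min. The gradient was 0–95% CH3CN over 50 min, then 95% for 20 min. Intact compound was fitted to monoexponential degradation to give half-life. Values are average ± std err.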

[2] = Dissociation constant, pKa of compound; type: physicochemical
SK-N-SH [3] = test: Antiproliferative activity against human SK-N-SH cells assessed as extracellular concentration of 125I required to show 63% inhibition after 24 hrs; type: cell-based
Method in brief: (§2)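 D37 (63% kill) was estimated for SK-N-SH cells treated 24 h with IDG. It is expressed as extracellular (kBq/mL) or intracellular (mBq/cell) 125I. Survival was assessed by trypan blue and clonogenic assays. Values are average (std error).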

BE(2)-C [4] = test: Antiproliferative activity against human BE(2)-C cells assessed as intracellular concentration of 125I required to show 63% inhibition after 1 hr; type: cell-based
Method in brief: (§3)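 BE(2)-C cells were treated for 1 h with several IDG concentrations, washed extensively, harvested with trypsin and replated for clonogenic assay. Cellular 125I uptake was measured per cell. D37 (63% kill) was estimated from survival versus extracellular concentration or intracellular content (mBq/cell). Values are average (std error).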

SK-N-SH [5] = test: Antiproliferative activity against human SK-N-SH cells assessed as intracellular concentration of 125I required to show 63% inhibition after 24 hrs; type: cell-based; method in brief: as §2
[6] = Drug level in human SK-N-SH cells DNA at 40 +/- 0.5 kBq/mL after 24 hrs by gamma counting method relative to control; type: ADME, cell-based
Method in brief: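 SK-N-SH cells were exposed 1 h to 125I compound (≈39–40 kBq/mL), then washed with nonradioactive medium and PBS. Cells were processed immediately (1 h) or re-incubated in fresh medium for 23 h (24 h). Cytoplasmic, nuclear and DNA fractions were gamma-counted.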

[7] = Drug uptake in human SK-N-SH cells assessed as level of 125I-incorporation into DNA after 1 hr and followed by compound washout with non-radioactive medium/PBS and measured immediately by gamma counting method relative to control; type: ADME, cell-based
Method in brief: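 SK-N-SH cells exposed to the 125I-labelled guanidine for 1 h, then washed with nonradioactive medium and PBS. Cells were either processed at once (1 h) or given fresh nonradioactive medium and returned to the incubator for 23 h (24 h). Subcellular fractions (cytoplasm, DNA) were counted by γ-counter. Values are mean and SD, n ≥ 3.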

[8] = Drug level in tumor of NCR nu/nu mouse xenografted with human BE(2)-C cells at 0.33 +/- 0.05 MBq administered intratumorally after 24 hrs by gamma counting method; type: ADME, tissue-based, Neoplasm; details: in vivo, other
Method in brief: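 Athymic Ncr nu/nu female and male mice bearing subcutaneous BE(2)-C xenografts received intratumor injections of the 125I agent. Tissues, tumor and blood were collected at 24 h and counted for radioactivity, expressed as %ID/g. Tumor-to-blood ratios were derived.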

[9] = biological target: T1, Sodium-dependent noradrenaline transporter (Homo sapiens, UniProt P23975); test: Substrate activity at NET in human BE(2)-C cells assessed as inhibition of drug uptake by measuring MIBG IC50 incubated for 1 hr in presence of nonradioactive MIBG by gamma counting method; type: cell-based
T1 sequence (P23975 whole entry): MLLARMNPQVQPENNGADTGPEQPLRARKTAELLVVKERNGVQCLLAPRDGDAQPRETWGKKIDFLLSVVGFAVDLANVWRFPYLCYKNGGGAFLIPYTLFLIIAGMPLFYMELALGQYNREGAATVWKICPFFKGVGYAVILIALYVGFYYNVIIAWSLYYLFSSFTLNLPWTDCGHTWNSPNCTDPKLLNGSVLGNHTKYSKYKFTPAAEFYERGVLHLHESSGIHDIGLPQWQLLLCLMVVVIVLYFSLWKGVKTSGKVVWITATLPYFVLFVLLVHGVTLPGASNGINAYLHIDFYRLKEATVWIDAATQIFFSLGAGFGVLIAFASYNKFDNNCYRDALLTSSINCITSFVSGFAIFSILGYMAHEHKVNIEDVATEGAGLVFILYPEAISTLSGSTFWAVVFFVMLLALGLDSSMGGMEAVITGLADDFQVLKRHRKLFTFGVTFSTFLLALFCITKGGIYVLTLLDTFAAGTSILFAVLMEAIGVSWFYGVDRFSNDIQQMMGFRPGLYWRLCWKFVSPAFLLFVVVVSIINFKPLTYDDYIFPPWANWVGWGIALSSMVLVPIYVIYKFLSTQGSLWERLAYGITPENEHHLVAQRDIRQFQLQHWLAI

[10] = Drug level in tumor of NCR nu/nu mouse xenografted with human BE(2)-C cells at 0.83 +/- 0.09 MBq administered intratumorally pretreated with 18 umol of BNPP after 24 hrs by gamma counting analysis; type: ADME, tissue-based, Neoplasm; details: in vivo, other
Method in brief: (§4)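 BE(2)-C xenograft-bearing nude mice were pre-injected with the carboxylesterase inhibitor bis-para-nitrophenylphosphate (9 or 18 μmol). They then received intratumor IDG. Tumor %ID/g was determined at 24 h.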

[11] = Half life in human serum by HPLC analysis; type: ADME, cell-free; method in brief: as §1
BE(2)-C [12] = test: Antitumor activity against human BE(2)-C cells xenografted with NCR nu/nu mouse assessed as tumor volume at 8.4 +/- 0.3 mBq administered intratumorally after 7 days; type: functional
Method in brief: (§5)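 Athymic Ncr nu/nu female and male mice bearing subcutaneous BE(2)-C xenografts were randomized by lottery into untreated control and treatment groups. Treatment was a single intratumor injection of 8.4 ± 0.3 MBq/mouse. Tumor volumes were followed to day 7 (controls) or day 14. Doubling times were calculated from day 0 to 7 and day 0 to 14. Values are average ± std err.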

[13] = biological target: T1, Sodium-dependent noradrenaline transporter; test: Substrate activity at NET in human BE(2)-C cells assessed as inhibition of drug uptake by measuring MIBG IC50 incubated for 1 hr in presence of nonradioactive MIBG at 37 degC by filtration based gamma counting method; type: cell-based
[14] = Half life in pig serum by HPLC analysis; type: ADME, cell-free, Sus scrofa; method in brief: as §1
BE(2)-C [15] = test: Antitumor activity against human BE(2)-C cells xenografted with NCR nu/nu mouse assessed as tumor volume at 8.4 +/- 0.3 mBq administered intratumorally after 14 days (reference value: […]); type: functional; method in brief: as §5
BE(2)-C [16] = test: Antitumor activity against human BE(2)-C cells xenografted with NCR nu/nu mouse assessed as doubling time at 8.4 +/- 0.3 mBq administered intratumorally measured up to 14 days; type: functional; method in brief: as §5
SK-N-SH [17] = test: Antiproliferative activity against human SK-N-SH cells assessed as cell viability at 180 kBa/ml after 24 hrs by trypan blue assay relative to control; type: functional
Method in brief: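 Cell survival was scored by trypan blue exclusion 24 h after exposing SK-N-SH cells to radioiodinated guanidine at varied extracellular concentrations. Values are average (n ≥ 3) ± SD.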

[18] = Stability in human serum assessed as intact compound level after 5 mins by HPLC analysis; type: ADME, cell-free; details: read-out: Stability; method in brief: as §1
[19] = Half life in mouse serum by HPLC analysis; type: ADME, cell-free; method in brief: as §1
BE(2)-C [20] = test: Antitumor activity against human BE(2)-C cells xenografted with NCR nu/nu mouse assessed as tumor volume at 8.4 +/- 0.3 mBq administered intratumorally after 1 day (reference value: 0.39 +/- 0.15 cm3); type: functional; method in brief: as §5
BE(2)-C [21] = test: Antiproliferative activity against human BE(2)-C cells assessed as extracellular concentration of 125I required to show 63% inhibition after 1 hr; type: cell-based; method in brief: as §3
SK-N-SH [22] = test: Anticlonogenic activity against human SK-N-SH cells assessed as number of colonies at 40 +/- 0.5 kBq/mL kBq/mL after 1 hr by crystal violet staining based assay; type: functional
Method in brief: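 SK-N-SH cells exposed for 1 h to 125I-MIBG (39.3 ± 0.3 kBq/mL extracellular) or IDG (40 ± 0.5 kBq/mL). For the 1 h group, cells were washed with nonradioactive medium and PBS, harvested with trypsin and replated for the clonogenic assay. For the 24 h group, cells were washed, given fresh nonradioactive medium and incubated a further 23 h before plating. Colonies were counted.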

[23] = Drug uptake in human BE(2)-C cells assessed as level of 125I-incorporation into DNA incubated 1 hr followed by compound washout with non-radioactive medium/PBS and measured after 23 hrs by gamma counting method relative to control; type: ADME, cell-based
Method in brief: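 BE(2)-C cells were treated with radioiodinated guanidine for 1 h, washed with nonradioactive medium and PBS. They were processed immediately or returned to the incubator for a further 23 h. 125I in the DNA fraction was gamma-counted. Values are average (n ≥ 3) ± SD.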

[24] = Drug level in tumor of NCR nu/nu mouse xenografted with human BE(2)-C cells at 0.83 +/- 0.09 MBq administered intratumorally pretreated with 9 umol of BNPP after 24 hrs by gamma counting analysis; type: ADME, tissue-based, Neoplasm; details: in vivo, other; method in brief: as §4

remaining at 1 h [1]: 62.4%
pKa [2]: 12.1
Drug uptake [6]: > 97%
Drug uptake [7]: 81%
Drug uptake [8]: 3.93 % ID/g
IC50 [9]: 8.2 µM
Drug uptake [10]: 1.66 % ID/g
half-life [11]: 2.28 h
IC50 [13]: 28.7 µM
half-life [14]: 3.59 h
remaining at 5 min [18]: 93%
half-life [19]: 3.54 min
Drug uptake [23]: 99%
Drug uptake [24]: 1.63 % ID/g
SMILES: N=C(N)NCCCCCC(=O)O[C@H]1C[C@H](n2cc([125I])c(=O)[nH]c2=O)O[C@@H]1CO
Activity (SK-N-SH [3]): 15.6 kBq/ml
Activity (BE(2)-C [4]): 0.91 mBq
Activity (SK-N-SH [5]): 1.2 mBq
Activity (BE(2)-C [12]): 0.54 cm3
Activity (BE(2)-C [15]): 2.55 cm3
Time (BE(2)-C [16]): 5.3 days
Activity (SK-N-SH [17]): 60%
Activity (BE(2)-C [20]): 0.42 cm3
Activity (BE(2)-C [21]): 398 kBq/ml
Activity (SK-N-SH [22]): 163
